Screening data (PubChem)
A selection: hits, their analogues and other compounds. The true share with any hit is near 5.3%.
T cruzi repl – T. cruzi replication inhibition | T. cruzi beta-gal in NIH3T3, luminescence, 90 h | inhibition, % (test concentration not listed) | 300,000 tested, 1.4% active;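 active means mean inhibition across valid replicates above about 55%, limit read from the data; inconclusive means mean below that limit but half or more replicates reach it; inactive means mean below it, under half of replicates reach it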;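 further: signal also drops with host cell toxicity which is not excluded here; higher percent means less beta-gal luminescence so fewer parasites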
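Material: NIH/3T3 host cells with β-galactosidase reporter T. cruzi; Input: 5,000 host fibroblasts per well; Medium: DMEM, 2% fetal bovine serum; Compound: 50 nL DMSO compound solution per well; Schedule: 3 h host attachment, then at least 90 h co-culture; Detection: luminescent β-galactosidase signal after 60 min lysis.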
Calb FLC – affects C. albicans growth with fluconazole; 300,000 tested, 0.57% active; growth inhibition, % (test concentration not listed); C. albicans CaCi-2 + fluconazole, Alamar Blue growth, 48 h;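 active means growth inhibition above about 58% in most replicates, limit read from the data, passing the limit was not always enough; inconclusive means exactly half the replicates above a set limit; inactive means most replicates below a set limit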;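 further: all wells also contain fluconazole at 8 µg/ml as a sub-toxic cotreatment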
Mdm2-MdmX inh – disrupts the human Mdm2-MdmX interaction; SaOS-2 split-luciferase Mdm2/MdmX complementation, luminescence; inhibition, % at 8 µM; O15151+Q00987; 330,000 tested, 3% active;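 active means inhibition of at least 50% at 8 µM in the primary screen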
NALP3 yeast inh – blocks the NALP3 inflammasome reconstituted in yeast. Yeast reconstituted NLRP3/ASC/caspase-1, beta-gal luminescence, 24 h. inhibition, % at 10 µM. 330,000 tested, 0.39% active. AID 2825;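 active means inhibition of 50% or more; inactive means inhibition below 50%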
Beta cell apopt – beta cell apoptosis inhibition; AID 435005; 300,000 tested, 0.8% active; protection from apoptosis, % (concentration not given with the values); INS-1E cytokine-induced death, ATP luminescence, 48 h; percent of positive-control rescue, neutral wells zero;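 active means Every replicate reaches about 75%, or at least half do and their mean reaches it too, limit read from the data; inconclusive means At least half of replicates reach the limit but their mean does not; inactive means Under half of replicates reach the limit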;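 further: higher means more ATP so stronger rescue from cytokine killing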
CSC inhib – blocks cancer stem cells | 300,000 tested, 1.1% active | inhibition, % at 7.5 µM | AID 2717 | cancer stem cell-like cells viability, luminescence; in the data active means inhibition above about 75%; inconclusive means no clear call, values can overlap the other calls; tested in HMLE shEcad cells
Mdm2 MdmX conf – confirmation of human Mdm2/MdmX interaction inhibitors | shares compounds with Mdm2-MdmX inh | Mdm2-MdmX binding, luminescent assay | inhibition, % at 8 µM | 10,000 tested, 55% active | AID 489028; in the data active means inhibition above about 40%
FLuc counter – full-length luciferase inhibition in Mdm2/MdmX counter-screen; shares compounds with Mdm2-MdmX inh; SaOS-2 full-length luciferase counterscreen, luminescence; inhibition, % at 8 µM; 6,200 tested, 77% active; AID 504607;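 active means mean inhibition at 8 µM reaching about 37%, which flags the compound as non-specific, limit read from the data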;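 further: p53-null SaOS-2 cells with luciferase driven by a doxycycline-inducible promoter; compound on cells about two nights before reading with doxycycline added after day one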
Numbers stand for hits; . = inactive; ? = inconclusive; / = not tested or not shown.

SMILES	T cruzi repl	Calb FLC	Mdm2-MdmX inh	NALP3 yeast inh	Beta cell apopt	CSC inhib	Mdm2 MdmX conf	FLuc counter
COc1cc(NC(=O)c2ccccc2)c(OC)cc1NC(=O)CSc1[nH]c(=O)cc(C)c1C#N	.	.	83.8	.	.	.	.	/
Cc1[nH]n(-c2ccc(Br)cc2)c(=O)c1/C=N/NC(=O)c1ccccc1	.	.	52.6	.	104.2	80.1	51.7	46.6
CN(C)CCCN(C(=O)c1ccc(S(=O)(=O)N2CCc3ccccc3C2)cc1)c1nc2ccc(F)cc2s1	.	.	97	.	.	91	.	/
O=C(CCl)N1c2ccccc2SCC1c1ccccc1 (centres undefined)	?	82	99	.	.	.	54	.
Cc1ccccc1/C=N/NC(=O)c1cccnc1	.	.	.	.	.	.	/	/
Cc1cccc(-c2nc(C#N)c(N3CCCCC3)o2)c1	.	.	.	.	.	.	/	/
CCN(Cc1ccccc1)c1ccc(/C=N/N=C(N)N)cc1	?	.	98	.	/	102	100	58
S=C(Nc1ccccc1)Nc1nc2ccccc2n1CCOc1ccc(Br)cc1	.	.	95.3	.	.	106.9	.	/
CN1CCN(c2ccccc2NC(=O)c2ccc(-c3ccc(Cl)cc3Cl)o2)CC1	55	.	56	.	.	101	52	86
C[C@H]1CN([C@@H](C)CO)C(=O)Cc2cc(NC(=O)CCC(F)(F)F)ccc2O[C@H]1CN(C)S(C)(=O)=O	/	/	.	.	.	/	/	/
CN(C)c1ccc(NC(=O)COC(=O)c2ccc3c(c2)OCO3)cc1	/	/	.	.	.	.	/	/
Cc1cccc(NC(=O)c2cc(-c3ccc(C)c(C)c3O)n[nH]2)c1	.	.	53.4	.	.	.	.	/
O=c1oc2cc(Oc3ccc(C(F)(F)F)cc3[N+](=O)[O-])ccc2c2c1CCC2	.	.	.	.	/	/	/	/
Cc1cc(NCc2ccccc2)nc(-c2ccccc2O)n1	.	.	.	.	.	/	/	/
COc1cccc(OC)c1C(=O)Nc1sc2c(c1C(N)=O)CCN(Cc1ccccc1)C2	.	.	.	.	.	.	/	/
CCC(=O)Nc1ccc(NC(=O)/C=C/c2ccc(Cl)cc2)cc1	.	.	.	.	.	.	/	/
O=c1cc(O)c2sc(Nc3ccc(Cl)c(F)c3)nc2[nH]1	.	.	72	.	.	.	56	45
O=C(Cc1ccc(S(=O)(=O)N2CCOCC2)s1)Nc1cc(C(F)(F)F)cc(C(F)(F)F)c1	/	/	56.4	.	.	.	.	/
O=C(c1ccc2c(c1)OCO2)C1CCCN(Cc2ccc3nsnc3c2)C1 (centres undefined)	.	.	.	.	.	.	/	/
Cc1ccc(NS(=O)(=O)c2csc(C(N)=O)c2)c(C)c1	.	.	.	.	.	.	/	/
NC1=NC[C@@H](CC2CCCCC2)N1CCc1cc(C(F)(F)F)cc(C(F)(F)F)c1	/	/	99	.	109	139	100	51
O=C(Nc1ccc2c(c1)nc1n2CCOC1)c1ccco1	.	.	.	.	.	.	/	/
Cc1ccc(N(CC(=O)NCc2ccc(F)cc2)S(=O)(=O)c2c(C)nn(C)c2C)cc1	.	.	64	.	.	.	63	63
CCN(C[C@H]1N[C@@](Cc2ccccc2)(C(=O)OC)[C@H]2C(=O)N(Cc3ccccc3)C(=O)[C@@H]12)C(=O)Nc1ccc(C(F)(F)F)cc1	/	/	85	.	.	.	40	58
CCCCn1c(SCC(=O)Nc2nccs2)nc2ccccc2c1=O	.	.	65	.	.	.	.	/
SMILES	T cruzi repl	Calb FLC	Mdm2-MdmX inh	NALP3 yeast inh	Beta cell apopt	CSC inhib	Mdm2 MdmX conf	FLuc counter
Cc1ccc(C(C(=O)NC(C)(C)C)N(CC2CCCO2)C(=O)c2csnn2)cc1 (centres undefined)	.	.	.	.	.	.	/	/
O=C(CCN1C(=O)/C(=C\c2ccccc2Cl)SC1=S)N1CCN(c2ccccc2)CC1	.	.	98.0	.	.	.	80.2	41.6
CC(NC(=S)Nc1ccc(OC(F)F)c(Cl)c1)C(C)(C)C (centres undefined)	.	.	57.8	.	.	.	.	/
COc1cc(/C=N/NC(=O)c2ccc3c(c2)OCCO3)cc(Cl)c1O	.	.	.	.	.	.	/	/
Cc1noc2ncnc(N3CCCC3)c12	.	.	.	.	.	.	/	/
Clc1cccc(CSc2nnc(-c3cccnc3)n2Cc2ccco2)c1	.	.	.	.	.	.	/	/
